From ChEMBL document CHEMBL4138246, “Natural product inspired library synthesis - Identification of 2,3-diarylbenzofuran and 2,3-dihydrobenzofuran based inhibitors of Chlamydia trachomatis” (Eur J Med Chem, 2018)

Columns and labels:
[1] = Cytotoxicity against human HeLa 299 cells assessed as reduction in cell viability after 48 hrs by XTT assay; assay type: cell-based
Outline: (§1)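 HeLa299 cells are seeded at 7000/well and cultured overnight in RPMI with 10% FBS and 2 mM […] at 37 °C with 5% CO2. The medium is then swapped for phenol red-free DMEM with 0.5% DMSO, with or without compound at 25 and 50, in at least three replicate wells each, for 48 h. XTT with activation reagent is read after 2.5 h at 475 minus 660 nm, blank-corrected, and expressed as % of DMSO control.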

[2] = Cytotoxicity against human HeLa 299 cells assessed as cell viability at 25 uM after 48 hrs by XTT assay relative to control; assay type: cell-based; conditions: read-out: Activity; outline: as §1
[3] = Cytotoxicity against human HeLa 299 cells assessed as cell viability at 50 uM after 48 hrs by XTT assay relative to control; assay type: cell-based; conditions: for viability at 48 h, 50 µM: HeLa 299 cells, read-out: Activity; for Activity: 48 h, 50 µM; outline: as §1
Chlamydia trachomatis [4] = experiment: Antichlamydial activity against Chlamydia trachomatis serovar L2 454/Bu infected in human HeLa 299 cells assessed as reduction in number of inclusion bodies measured after 44 to 48 hrs by DAPI staining-based HCS assay; assay type: functional, organism-based
Outline: (§2)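 HeLa299 cells are seeded at 15,000/well, cultured overnight at 37 °C with 5% CO2 in RPMI with 10% FBS and 2 mM […], then infected with serovar L2 454/Bu at MOI about 0.3 in HBSS. At 1 h the inoculum is replaced with medium containing 0.5% DMSO and 1:1 serial dilutions of compound over eleven concentrations. After 44–48 h, cells are fixed in methanol for 5 min. Inclusions are stained with rabbit anti-Chlamydia antibody, a FITC secondary, and DAPI. Inclusions over 130 µm² are counted by automated imaging and expressed as % of DMSO-control inclusions. IC50 is from nonlinear regression of at least three independent experiments.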

[5] = Cytotoxicity against human HeLa 299 cells assessed as reduction in cell viability at 25 uM after 48 hrs by XTT assay
Chlamydia trachomatis [6] = experiment: Antichlamydial activity against Chlamydia trachomatis serovar D […] infected in human HeLa 299 cells assessed as reduction in number of inclusion bodies measured after 44 to 48 hrs by DAPI staining-based HCS assay; assay type: functional, organism-based
Chlamydia trachomatis [7] = experiment: Antichlamydial activity against Chlamydia trachomatis serovar L2 infected in human HeLa 299 cells assessed as reduction in number of inclusion bodies measured after 44 to 48 hrs by DAPI staining-based HCS assay; assay type: functional, organism-based; outline: as §2
Chlamydia trachomatis [8] = experiment: Antichlamydial activity against Chlamydia trachomatis serovar A […] infected in human HeLa 299 cells assessed as reduction in number of inclusion bodies measured after 44 to 48 hrs by DAPI staining-based HCS assay; assay type: functional, organism-based

Row | Structure (SMILES) | IC50 (Chlamydia trachomatis [4]; read-out: IC50) | IC50 (Chlamydia trachomatis [4]; read-out: pIC50 (converted)) | IC50 (Chlamydia trachomatis [6]) | IC50 (Chlamydia trachomatis [7]) | IC50 (Chlamydia trachomatis [8]) | Activity [1] | viability at 48 h, 25 µM [2] | viability at 48 h, 50 µM [3] | Activity [5] | Activity [3]
1 | Oc1ccc(-c2oc3cc(O)ccc3c2-c2ccc(F)cc2)cc1 |  |  |  |  |  | Dose-dependent effect | 105% | 42% |  | 
2 | Oc1ccc(-c2oc3ccccc3c2-c2cccnc2)cc1 |  |  |  |  |  | Dose-dependent effect | 79% | 61% |  | 
3 | COc1ccc(-c2oc3ccccc3c2-c2ccc(OC)cc2)cc1 | 11.6 µM | 11.6 µM |  |  |  |  | 92% | 94% |  | 
4 | Oc1ccc(-c2oc3ccccc3c2-c2cccc(F)c2)cc1 |  |  |  |  |  |  |  | < 70% | Toxic | 
5 | Oc1ccc(-c2oc3ccc(F)cc3c2-c2ccc(O)cc2)cc1 |  |  |  |  |  |  |  | < 70% | Toxic | 
6 | Oc1ccc(-c2oc3ccc(F)cc3c2-c2ccnc(F)c2)cc1 |  |  |  |  |  | Dose-dependent effect | 107% | 53% |  | 
7 | COc1cccc(-c2oc3ccc(F)cc3c2-c2ccc3c(c2)OCO3)c1 |  |  |  |  |  |  |  | < 70% | Toxic | 
8 | COc1ccc(-c2oc3ccccc3c2-c2cccnc2)cc1 | 2.4 µM | 2.44 µM | 2.44 µM | 1 µM | 2.63 µM |  | 82% | 103% |  | 
9 | Oc1ccc(-c2oc3ccccc3c2-c2ccnc(F)c2)cc1 |  |  |  |  |  | Dose-dependent effect | 90% | 52% |  | 
10 | COc1ccc(-c2oc3cc(OC)ccc3c2-c2ccc(F)cc2)cc1 |  |  |  |  |  |  |  | < 70% | Toxic | 
11 | Oc1ccc(-c2oc3ccccc3c2-c2ccc(O)cc2)cc1 |  |  |  |  |  | Dose-dependent effect | 74% | 32% |  | 
12 | COc1ccc(-c2oc3cc(OC)ccc3c2-c2ccc(C(F)(F)F)cc2)cc1 |  |  |  |  |  | Dose-dependent effect | 84% | 45% |  | 
13 | COc1ccc(-c2oc3cc(OC)ccc3c2-c2ccc(OC)cc2)cc1 | 12.8 µM | 12.8 µM |  |  |  |  | 106% | 100% |  | 
14 | c1ccc(COc2ccc(-c3oc4ccccc4c3-c3cccnc3)cc2)cc1 | 15 µM | 15 µM |  |  |  |  | 76% | 82% |  | 
15 | Oc1ccc(-c2oc3cc(O)ccc3c2-c2ccnc(F)c2)cc1 |  |  |  |  |  |  |  | < 70% | Toxic | 
16 | COc1ccc(-c2oc3cc(OC)ccc3c2-c2ccc(F)c(F)c2)cc1 | 27 µM | 27 µM |  |  |  |  | 96% | 101% |  | 
17 | COc1ccc(C2c3ccc(OC)cc3OC2c2ccccc2)cc1 (racemic) |  |  |  |  |  |  |  | < 70% | Toxic | 
18 | COc1ccc2c(c1)OC(c1ccccc1)C2c1ccc(F)c(F)c1 (racemic; 39) |  |  |  |  |  |  |  |  | Toxic | < 70%
19 | CC[C@H]1OC(=O)[C@H](C)[C@@H](O[C@H]2C[C@@](C)(OC)[C@@H](O)[C@H](C)O2)[C@H](C)[C@@H](O[C@@H]2O[C@H](C)C[C@H](N(C)C)[C@H]2O)[C@](C)(O)C[C@@H](C)CN(C)[C@H](C)[C@@H](O)[C@]1(C)O [AZITHROMYCIN] |  |  |  | 0.727 µM |  |  |  |  |  | 
20 | CC1COc2c(N3CCN(C)CC3)c(F)cc3c(=O)c(C(=O)O)cn1c23 (centres undefined) [OFLOXACIN] |  |  |  | 0.666 µM |  |  |  |  |  | 

Second part, led by results:

Row | IC50 (Chlamydia trachomatis [4]; read-out: IC50) | IC50 (Chlamydia trachomatis [4]; read-out: pIC50 (converted)) | IC50 (Chlamydia trachomatis [6]) | IC50 (Chlamydia trachomatis [7]) | IC50 (Chlamydia trachomatis [8]) | Structure (SMILES) | Activity [1] | viability at 48 h, 25 µM [2] | viability at 48 h, 50 µM [3] | Activity [5] | Activity [3]
21 | 15.2 µM | 15.2 µM |  |  |  | COc1ccc(-c2oc3ccc(F)cc3c2-c2ccc(OC)cc2)cc1 |  | 82% | 99% |  | 
22 | 2 µM | 2.04 µM | 2.04 µM | 0.965 µM | 1.6 µM | COc1ccc(-c2oc3ccccc3c2-c2ccnc(F)c2)cc1 |  | 84% | 97% |  | 
23 | 2.7 µM | 2.73 µM | 2.19 µM | 1.81 µM | 1.34 µM | COc1ccc(-c2oc3cc(OC)ccc3c2-c2ccnc(F)c2)cc1 |  | 68% | 93% |  | 
24 | 22.1 µM | 22.1 µM |  |  |  | COc1ccc(-c2oc3ccccc3c2-c2cccc(F)c2)cc1 |  | 79% | 84% |  | 
25 | 4.2 µM | 4.21 µM | 5.04 µM | 4.73 µM | 1.84 µM | COc1ccc(-c2oc3ccc(F)cc3c2-c2ccnc(F)c2)cc1 |  | 90% | 103% |  | 
26 | 8.7 µM | 8.73 µM |  |  |  | COc1ccc(-c2oc3ccccc3c2-c2ccc(F)c(F)c2)cc1 |  | 90% | 96% |  | 
27 | 25.8 µM | 25.8 µM |  |  |  | COc1cccc(C2Oc3ccc(F)cc3C2c2ccc3c(c2)OCO3)c1 (racemic) |  | 88% | 103% |  | 
28 | 25.4 µM | 25.4 µM |  |  |  | c1ccc(C2Oc3ccccc3C2c2ccccc2)cc1 (racemic) |  | 72% | 88% |  | 
29 | 1 µM | 0.998 µM | 0.7 µM | 0.581 µM | 0.079 µM | COc1cccc(C2Oc3cc(OC)ccc3C2c2ccc(F)c(F)c2)c1 (racemic) |  | 93% | 95% |  | 
30 | 25 µM | 25 µM |  |  |  | N#Cc1cccc(C2c3ccccc3OC2c2ccccc2)c1 (racemic) |  | 90% | 96% |  | 
31 | 24.9 µM | 24.9 µM |  |  |  | Fc1cccc(C2c3cc(F)ccc3OC2c2ccccc2)c1 (racemic) |  | 83% | 84% |  | 
32 | 19.8 µM | 19.9 µM |  |  |  | COc1cccc(C2Oc3ccc(F)cc3C2c2ccc(F)c(F)c2)c1 (racemic) |  | 80% | 118% |  | 
33 | 10.6 µM | 10.6 µM |  |  |  | COc1ccc(C2c3ccc(OC)cc3OC2c2cccc(OC)c2)cc1 (racemic) |  | 76% | 90% |  | 
34 | 27.2 µM | 27.2 µM |  |  |  | Fc1ccc(C2c3ccccc3OC2c2ccccc2)cc1F (racemic) |  | 75% | 87% |  | 
35 | 23.4 µM | 23.4 µM |  |  |  | COc1ccc2c(c1)OC(c1ccccc1)C2c1ccc(F)c(F)c1 (racemic; 38) |  | 84% |  |  | 102%
